# Experimental data: ChEMBL document CHEMBL4406821, “Novel dual inhibitors targeting CDK4 and VEGFR2 synergistically suppressed cancer progression and angiogenesis” (Eur J Med Chem, 2019)
# Columns and labels:
# [1] = molecular target: Protein kinase C eta type (Homo sapiens) (UniProt P24723); experiment: Inhibition of recombinant human full length PKCeta (2 to end residues) at 1 uM using ERMRPRKRQGSVRRRV as substrate incubated for 40 mins in presence of [gamma-33P]-ATP by scintillation counting method relative to control
# [2] = molecular target: Ephrin type-B receptor 2 (Homo sapiens) (UniProt P29323); experiment: Inhibition of recombinant human EPhB2 (560 to end residues) at 1 uM using poly(Glu, Tyr) 4:1 as substrate incubated for 40 mins in presence of [gamma-33P]-ATP by scintillation counting method relative to control
# [3] = test system: Mitogen-activated protein kinase 14 (Homo sapiens), Q16539 [T106M]; experiment: Inhibition of recombinant human full length SAPK2a T106M mutant at 1 uM using myelin basic protein as substrate incubated for 40 mins in presence of [gamma-33P]-ATP by scintillation counting method relative to control
# Summary of the method: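 Tested at a single 1 uM in an outsourced commercial kinase-profiling panel, read as percent inhibition. Each value is the mean of two independent experiments.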
# [4] = Toxicity in NOD/SCID BALB/c mouse xenografted with human SiHa cells assessed as toxic effects in liver at 40 mg/kg, po administered for 48 hrs by hematoxylin and eosin staining method; type: organism-based; details: in vivo
# [5] = molecular target: Tyrosine-protein kinase receptor UFO (Homo sapiens) (UniProt P30530); experiment: Inhibition of recombinant human AXL (473 to end residues) at 1 uM using KKSRGDYMTMQIG as substrate incubated for 40 mins in presence of [gamma-33P]-ATP by scintillation counting method relative to control
# Summary of the method: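 Kinase panel profiling at 1 μM performed by Eurofins KinaseProfiler; percent inhibition reported as mean of two independent experiments.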
# [6] = molecular target: Serine/threonine-protein kinase 25 (Homo sapiens) (UniProt O00506); experiment: Inhibition of recombinant human STK25 (1 to 308 residues) at 1 uM using RLGRDKYKTLRQIRQ as substrate incubated for 40 mins in presence of [gamma-33P]-ATP by scintillation counting method relative to control
# Serine/threonine-protein kinase 25 (Homo sapiens), sequence (O00506 whole entry, looked up, the tested form may be a part): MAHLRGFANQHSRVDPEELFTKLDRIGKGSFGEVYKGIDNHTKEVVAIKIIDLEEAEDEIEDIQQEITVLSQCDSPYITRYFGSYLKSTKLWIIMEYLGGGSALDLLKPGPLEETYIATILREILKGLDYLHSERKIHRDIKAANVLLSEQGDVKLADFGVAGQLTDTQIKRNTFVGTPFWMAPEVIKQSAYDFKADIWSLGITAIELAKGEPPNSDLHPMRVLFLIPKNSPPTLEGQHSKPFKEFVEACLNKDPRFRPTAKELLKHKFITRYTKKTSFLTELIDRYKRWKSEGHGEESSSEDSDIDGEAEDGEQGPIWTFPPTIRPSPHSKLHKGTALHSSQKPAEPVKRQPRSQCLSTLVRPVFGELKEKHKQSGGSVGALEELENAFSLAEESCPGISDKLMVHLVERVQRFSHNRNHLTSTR
# Ephrin type-B receptor 2 (Homo sapiens), sequence (P29323 whole entry): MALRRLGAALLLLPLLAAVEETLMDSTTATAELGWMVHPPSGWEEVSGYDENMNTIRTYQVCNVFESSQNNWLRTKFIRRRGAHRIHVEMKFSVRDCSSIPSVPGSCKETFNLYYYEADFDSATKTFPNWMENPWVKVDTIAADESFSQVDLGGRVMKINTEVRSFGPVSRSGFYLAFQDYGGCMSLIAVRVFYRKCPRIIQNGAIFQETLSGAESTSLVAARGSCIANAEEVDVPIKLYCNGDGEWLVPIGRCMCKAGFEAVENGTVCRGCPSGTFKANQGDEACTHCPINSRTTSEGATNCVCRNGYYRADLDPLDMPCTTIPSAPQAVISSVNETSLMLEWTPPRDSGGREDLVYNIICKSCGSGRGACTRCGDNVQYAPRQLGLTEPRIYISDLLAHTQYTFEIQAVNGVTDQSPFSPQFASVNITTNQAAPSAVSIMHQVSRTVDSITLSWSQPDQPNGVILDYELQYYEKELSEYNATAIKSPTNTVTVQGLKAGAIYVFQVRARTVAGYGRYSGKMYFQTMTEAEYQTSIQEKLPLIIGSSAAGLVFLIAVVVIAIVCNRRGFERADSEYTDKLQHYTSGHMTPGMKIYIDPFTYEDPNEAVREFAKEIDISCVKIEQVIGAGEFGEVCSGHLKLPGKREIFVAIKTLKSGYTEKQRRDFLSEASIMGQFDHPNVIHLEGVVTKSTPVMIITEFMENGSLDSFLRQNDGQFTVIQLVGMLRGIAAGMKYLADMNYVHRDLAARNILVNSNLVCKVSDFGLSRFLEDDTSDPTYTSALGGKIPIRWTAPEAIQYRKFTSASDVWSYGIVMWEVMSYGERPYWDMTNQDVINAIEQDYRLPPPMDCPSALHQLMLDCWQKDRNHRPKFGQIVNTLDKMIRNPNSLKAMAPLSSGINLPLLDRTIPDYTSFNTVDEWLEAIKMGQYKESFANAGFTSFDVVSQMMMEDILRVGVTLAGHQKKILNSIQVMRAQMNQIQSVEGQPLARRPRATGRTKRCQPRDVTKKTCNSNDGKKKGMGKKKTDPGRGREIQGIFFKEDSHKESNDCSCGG
# Tyrosine-protein kinase receptor UFO (Homo sapiens), sequence (P30530 whole entry): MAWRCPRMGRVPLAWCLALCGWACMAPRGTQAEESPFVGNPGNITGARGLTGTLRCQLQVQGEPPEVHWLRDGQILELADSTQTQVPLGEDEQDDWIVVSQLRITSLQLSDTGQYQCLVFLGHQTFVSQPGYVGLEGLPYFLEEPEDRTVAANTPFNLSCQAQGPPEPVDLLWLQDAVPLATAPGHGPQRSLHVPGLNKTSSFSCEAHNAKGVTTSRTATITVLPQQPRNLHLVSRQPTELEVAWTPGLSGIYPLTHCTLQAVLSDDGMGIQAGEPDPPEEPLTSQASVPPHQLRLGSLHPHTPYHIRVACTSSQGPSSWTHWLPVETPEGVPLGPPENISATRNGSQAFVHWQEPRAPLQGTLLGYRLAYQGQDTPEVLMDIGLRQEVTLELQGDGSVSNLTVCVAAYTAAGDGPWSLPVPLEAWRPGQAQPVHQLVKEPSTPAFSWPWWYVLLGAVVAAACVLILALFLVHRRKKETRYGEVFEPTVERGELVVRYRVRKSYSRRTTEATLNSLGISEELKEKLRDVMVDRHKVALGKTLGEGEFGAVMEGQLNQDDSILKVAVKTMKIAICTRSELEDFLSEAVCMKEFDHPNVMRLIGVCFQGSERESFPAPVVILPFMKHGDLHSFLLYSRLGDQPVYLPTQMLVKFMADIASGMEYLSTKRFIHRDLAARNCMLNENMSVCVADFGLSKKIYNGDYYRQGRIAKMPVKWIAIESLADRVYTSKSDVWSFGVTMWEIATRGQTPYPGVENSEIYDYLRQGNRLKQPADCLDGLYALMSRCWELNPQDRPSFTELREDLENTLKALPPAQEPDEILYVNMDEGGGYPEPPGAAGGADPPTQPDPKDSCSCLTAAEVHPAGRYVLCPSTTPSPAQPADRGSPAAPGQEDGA
# Protein kinase C eta type (Homo sapiens), sequence (P24723 whole entry): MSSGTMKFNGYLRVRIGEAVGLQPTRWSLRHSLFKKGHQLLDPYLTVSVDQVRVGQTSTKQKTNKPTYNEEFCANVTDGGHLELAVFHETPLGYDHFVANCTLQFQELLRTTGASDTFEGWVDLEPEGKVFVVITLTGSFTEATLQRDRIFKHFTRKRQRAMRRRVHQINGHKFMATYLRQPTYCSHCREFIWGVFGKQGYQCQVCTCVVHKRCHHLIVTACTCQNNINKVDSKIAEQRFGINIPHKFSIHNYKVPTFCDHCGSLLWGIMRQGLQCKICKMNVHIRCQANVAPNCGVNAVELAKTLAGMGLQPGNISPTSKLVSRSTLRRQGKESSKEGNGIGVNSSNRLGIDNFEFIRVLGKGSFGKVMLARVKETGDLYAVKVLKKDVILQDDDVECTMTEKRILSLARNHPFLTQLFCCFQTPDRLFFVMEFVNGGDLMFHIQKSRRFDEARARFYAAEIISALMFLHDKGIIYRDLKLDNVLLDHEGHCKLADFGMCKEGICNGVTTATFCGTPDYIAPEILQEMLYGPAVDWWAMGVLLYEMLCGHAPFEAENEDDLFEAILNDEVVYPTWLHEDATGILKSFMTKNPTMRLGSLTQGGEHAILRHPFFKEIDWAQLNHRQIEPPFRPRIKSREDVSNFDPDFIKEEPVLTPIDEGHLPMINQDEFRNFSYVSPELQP
# Mitogen-activated protein kinase 14 (Homo sapiens), Q16539 [T106M], sequence (Q16539 whole entry T106M): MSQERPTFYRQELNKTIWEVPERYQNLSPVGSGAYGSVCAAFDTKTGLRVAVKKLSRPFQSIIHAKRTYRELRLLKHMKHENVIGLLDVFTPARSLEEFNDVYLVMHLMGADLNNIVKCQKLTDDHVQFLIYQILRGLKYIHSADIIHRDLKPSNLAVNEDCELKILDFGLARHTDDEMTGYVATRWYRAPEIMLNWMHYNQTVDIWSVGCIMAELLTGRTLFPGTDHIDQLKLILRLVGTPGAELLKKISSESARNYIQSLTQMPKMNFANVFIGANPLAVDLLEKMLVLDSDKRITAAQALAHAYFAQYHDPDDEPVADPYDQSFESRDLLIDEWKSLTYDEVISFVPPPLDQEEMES
smiles,measurement,setting,value
Cc1ccc(NC(=O)C2(C(=O)Nc3ccc(Nc4ncc(F)c(-c5cc(F)c6nc(C)n(C(C)C)c6c5)n4)cc3)CC2)cc1,inhibition,[1],17%
same,inhibition,[2],23%
same,inhibition,[3],60%
same,Activity,[4],Non-Toxic
same,inhibition,[5],65%
same,inhibition,[6],26%
